A word on the logP: it is a log measure of how a compound divides between an organic and an aqueous phase.

These results are taken from ChEMBL document CHEMBL2434933, “Synthesis, physicochemical properties of allopurinol derivatives and their biological activity against Trypanosoma cruzi” (Eur J Med Chem, 2013).

A short description of data set [1]: Stability of the compound in simulated intestinal fluid at 37 degC after 3 hrs. Format: physicochemical. To be noted: simulated gi fluid. In short, it runs like this: (§1)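 Compounds came from DMSO stocks of 1.0 x 10^-4 mol/mL. They were incubated at 37 °C in buffer pH 1.2 or SGF (pepsin) for 1 h, and in buffer pH 6.8 or SIF (pancreatin) for 3 h. Samples were analysed by micellar LC. Percent degradation was reported; kinetics were treated as pseudo-first-order.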

Data set [2] can be described thus: Stability of the compound in 0.1 M SDS-0.01 M 7.5% (v/v) 1-propanol-NaH2PO4/H3PO4 assessed as compound recovery at 3.5 x 10^-7 mol/ml by micellar liquid chromatography. Format: physicochemical. The essentials:
(§2)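 Recovery: N1-acyl compounds were spiked at 7.5 x 10^-9, 6 x 10^-8 and 3.5 x 10^-7 mol/mL (ten replicates each) into pH 1.2 and 6.8 buffers, SGF and SIF. Analysis used MLC with 0.1 M SDS–7.5% 1-propanol–0.01 M NaH2PO4/H3PO4 pH 3.0, at 1 mL/min, 25 °C and 276 nm. Recovery was calculated against working standards.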

A short description of data set [3]: Stability of the compound in buffer at 37 degC at pH 1.2 after 1 hr in presence of pepsin. Type of data set: ADME. The note with it: isolated protein, pH 1.2, 1 h. The essentials: as §1
Data set [4] in a line: Stability of the compound in 0.1 M SDS-0.01 M 7.5% (v/v) 1-propanol-NaH2PO4/H3PO4 assessed as compound recovery at 6 x 10^-8 mol/ml by micellar liquid chromatography. Format: physicochemical. The essentials: as §2
Data set [5] can be described thus: Drug degradation in 30% H2O2 assessed as allopurinol formation. Format: physicochemical.
The nature of data set [6]: Stability of the compound in 0.1 M SDS-0.01 M 7.5% (v/v) 1-propanol-NaH2PO4/H3PO4 assessed as compound recovery at 7.5 x 10^-9 mol/ml by micellar liquid chromatography. Type of data set: physicochemical. In short, it runs like this: as §2
Data set [7] can be described thus: Octanol-water partition coefficient, log P of the compound by RP-HPLC analysis. Type of data set: physicochemical. In short, it runs like this:
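RP-HPLC lipophilicity: isocratic buffer pH 5.5–MeOH, 30–75% MeOH in 5% steps. Three injections per compound and five per standard at each ratio. log k' = log(tR − t0)/t0 was computed from retention times.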

Data set [8] has as its system Trypanosoma cruzi. The data set is described as follows: Antimicrobial activity against blood stream form of Trypanosoma cruzi RA assessed as growth inhibition at 1 to 70 ug/ml after 24 hrs by Neubauer chamber counting analysis. Type of data set: functional, organism-based. The essentials:
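RA-strain bloodstream trypomastigotes were enriched from infected-mouse blood at peak parasitemia. They were used at 1.5 x 10^6/mL in RPMI 1640 with 10% FCS. Parasites were exposed for 24 h at 37 °C in 5% CO2 to 0–70 ug/mL compound from 40 mM DMSO stocks (final DMSO <0.5%). 0.5% DMSO served as negative control. Surviving parasites were counted by Neubauer chamber. Three independent experiments, each in triplicate.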

Data set [9] can be described thus: Stability of the compound in simulated gastric fluid at 37 degC after 1 hr. The note with it: simulated gi fluid. Format: physicochemical. In short, it runs like this: as §1
Data set [10] is described as follows: Stability of the compound in buffer at 37 degC at pH 6.8 after 3 hrs in presence of pancreatin. Type of data set: ADME. To be noted: pH 6.8, 3 h. The essentials: as §1
Data set [11] concerns Trypanosoma cruzi. As to the kind of experiment: Antimicrobial activity against Trypanosoma cruzi RA amastigotes infected in African green monkey Vero cells assessed as growth inhibition at 1 ug/ml after 72 hrs by Giemsa staining-based light microscopy. Format: functional, organism-based. In short, it runs like this:
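RA-strain bloodstream trypomastigotes infected irradiated Vero cells (2000 rads) on coverslips at a 5:1 parasite:cell ratio for 24 h. Cells were washed, then exposed to 1 ug/mL compound for 72 h at 37 °C in 5% CO2. Coverslips were fixed in methanol and Giemsa-stained. Infected cells were scored by light microscopy against untreated infected cultures.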

Data set [12] can be described thus: Intrinsic solubility of the compound in standard phosphate buffer at pH 6.8 at 25 degC after 24 hrs by shake-flask method. Format: physicochemical. The note with it: read-out: Intrinsic_solubility. The essentials:
(§3)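 Shake-flask intrinsic solubility: solid compound was added to phosphate buffer until excess remained undissolved. The thermostated saturated solution was shaken for 24 h to reach equilibrium, at 25 °C and at 37 °C.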

A further data set deals with Plasma. The data set is described as follows: Metabolic stability of the compound in human plasma. Format: ADME, cell-free. The essentials: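 Stability in human plasma was followed by micellar LC, with allopurinol tracked as product. Pseudo-first-order kinetics gave t1/2 or kobs.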
Data set [13] is described as follows: Intrinsic solubility of the compound in standard phosphate buffer at pH 6.8 at 37 degC after 24 hrs by shake-flask method. Type of data set: physicochemical. The note with it: read-out: Intrinsic_solubility. In short, it runs like this: as §3
A short description of data set [14]: Stability of the compound in simulated intestinal fluid assessed as retention time by micellar liquid chromatography. Type of data set: physicochemical. To be noted: simulated gi fluid.

Values after ≈ are worked out from the molar mass of the structure shown. Active and inactive are the calls of the source. The calls are words filed in the database; no cut-off is given here.

Regarding `Cc1nc(O)c2c[nH]nc2n1`, the Stability result in data set [1] was “Stable”; in data set [3], “Stable”; in data set [5], “Stable”; in data set [9] it was “Stable”; in [10], “Stable”; with Plasma it was 100%. Besides, the Drug recovery in data set [2] came to 102.77%; in data set [4], 102.72%; in [6], 98.57%. For the same compound, in data set [7], the log partition coefficient (logP) is -0.05. For the same compound, the “growth inhibition (GI)” value in the data set with Trypanosoma cruzi [8] was “inactive”. The “growth inhibition (GI)” value in the data set with Trypanosoma cruzi [11] is “Active”. For the same compound, the solubility thermodynamic at 24 h in data set [12] worked out at 1480 µg/mL (≈ 9.86 mM); in [13], 2020 µg/mL (≈ 13.5 mM). The Retention_time in data set [14] is on record as 3 min.
